Reference: PMC4969713 (Journal of Alzheimer's Disease, 2016)
Structures can show the parent of a compound that is named as a salt.

Columns and labels:
5-HT5A receptor = 5-HT5A receptor (Homo sapiens, UniProt P47898); test: Radioligand binding competition, 5-HT5A
Adrenergic α2A = Adrenergic α2A (Homo sapiens, UniProt P08913); test: Radioligand competition, adrenergic α2A; assay type: binding; conditions: Ki
Adrenergic α1B = Adrenergic α1B (Homo sapiens, UniProt P35368); test: Radioligand competition, adrenergic α1B; assay type: binding
Adrenergic α1B, sequence (P35368 whole entry): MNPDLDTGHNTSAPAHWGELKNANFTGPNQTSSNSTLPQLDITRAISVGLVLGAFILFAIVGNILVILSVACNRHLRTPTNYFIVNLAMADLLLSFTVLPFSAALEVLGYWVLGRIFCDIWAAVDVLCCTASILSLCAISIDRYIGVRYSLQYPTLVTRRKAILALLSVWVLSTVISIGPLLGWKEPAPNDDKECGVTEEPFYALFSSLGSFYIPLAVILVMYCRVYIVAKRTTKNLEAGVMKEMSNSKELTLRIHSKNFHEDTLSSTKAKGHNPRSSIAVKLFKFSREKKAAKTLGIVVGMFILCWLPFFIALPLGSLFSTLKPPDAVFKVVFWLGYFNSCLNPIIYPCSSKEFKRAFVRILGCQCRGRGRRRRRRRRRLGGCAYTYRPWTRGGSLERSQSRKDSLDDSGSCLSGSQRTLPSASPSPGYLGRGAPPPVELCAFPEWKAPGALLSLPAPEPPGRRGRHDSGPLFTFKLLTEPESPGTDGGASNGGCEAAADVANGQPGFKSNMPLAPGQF

Adrenergic α1D = Adrenergic α1D (Homo sapiens, UniProt P25100); test: Radioligand competition, adrenergic α1D; assay type: binding
hERG channel = hERG channel (Homo sapiens, UniProt Q12809); test: Target panel binding, hERG channel
hERG channel, sequence (Q12809 whole entry): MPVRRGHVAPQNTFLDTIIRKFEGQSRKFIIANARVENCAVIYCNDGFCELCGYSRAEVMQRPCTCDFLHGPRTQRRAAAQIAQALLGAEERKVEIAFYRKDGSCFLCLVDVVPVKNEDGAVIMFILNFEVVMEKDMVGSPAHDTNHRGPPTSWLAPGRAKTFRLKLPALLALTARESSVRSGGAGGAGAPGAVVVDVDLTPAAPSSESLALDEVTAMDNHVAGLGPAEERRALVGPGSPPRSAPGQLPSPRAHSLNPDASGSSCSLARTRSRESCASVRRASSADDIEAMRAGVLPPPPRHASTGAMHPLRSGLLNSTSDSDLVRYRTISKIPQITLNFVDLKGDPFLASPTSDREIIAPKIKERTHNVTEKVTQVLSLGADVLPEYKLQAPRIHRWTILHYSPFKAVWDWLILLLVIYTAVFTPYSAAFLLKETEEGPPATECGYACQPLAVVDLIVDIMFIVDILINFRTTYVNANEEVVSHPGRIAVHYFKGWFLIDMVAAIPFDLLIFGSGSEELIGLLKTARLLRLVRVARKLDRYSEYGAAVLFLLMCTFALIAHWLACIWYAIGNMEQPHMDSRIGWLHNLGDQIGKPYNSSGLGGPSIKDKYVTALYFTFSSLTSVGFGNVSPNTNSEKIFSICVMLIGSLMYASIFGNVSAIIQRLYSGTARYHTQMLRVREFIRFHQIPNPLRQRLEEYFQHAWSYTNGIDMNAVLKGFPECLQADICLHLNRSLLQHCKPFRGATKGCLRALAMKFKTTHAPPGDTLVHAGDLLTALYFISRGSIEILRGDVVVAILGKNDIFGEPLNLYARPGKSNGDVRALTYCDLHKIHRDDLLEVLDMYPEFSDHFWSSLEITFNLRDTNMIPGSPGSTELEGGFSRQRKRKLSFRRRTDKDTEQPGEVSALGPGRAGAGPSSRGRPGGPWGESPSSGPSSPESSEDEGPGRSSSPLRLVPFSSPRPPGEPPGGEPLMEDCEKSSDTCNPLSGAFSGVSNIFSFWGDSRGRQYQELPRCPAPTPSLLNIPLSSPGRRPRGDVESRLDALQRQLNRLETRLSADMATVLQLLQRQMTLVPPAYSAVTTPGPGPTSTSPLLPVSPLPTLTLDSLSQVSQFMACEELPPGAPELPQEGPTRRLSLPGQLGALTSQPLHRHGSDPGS

dopamine transporter = dopamine transporter (Homo sapiens, UniProt Q01959); test: Target panel binding, dopamine transporter
dopamine transporter, sequence (Q01959 whole entry): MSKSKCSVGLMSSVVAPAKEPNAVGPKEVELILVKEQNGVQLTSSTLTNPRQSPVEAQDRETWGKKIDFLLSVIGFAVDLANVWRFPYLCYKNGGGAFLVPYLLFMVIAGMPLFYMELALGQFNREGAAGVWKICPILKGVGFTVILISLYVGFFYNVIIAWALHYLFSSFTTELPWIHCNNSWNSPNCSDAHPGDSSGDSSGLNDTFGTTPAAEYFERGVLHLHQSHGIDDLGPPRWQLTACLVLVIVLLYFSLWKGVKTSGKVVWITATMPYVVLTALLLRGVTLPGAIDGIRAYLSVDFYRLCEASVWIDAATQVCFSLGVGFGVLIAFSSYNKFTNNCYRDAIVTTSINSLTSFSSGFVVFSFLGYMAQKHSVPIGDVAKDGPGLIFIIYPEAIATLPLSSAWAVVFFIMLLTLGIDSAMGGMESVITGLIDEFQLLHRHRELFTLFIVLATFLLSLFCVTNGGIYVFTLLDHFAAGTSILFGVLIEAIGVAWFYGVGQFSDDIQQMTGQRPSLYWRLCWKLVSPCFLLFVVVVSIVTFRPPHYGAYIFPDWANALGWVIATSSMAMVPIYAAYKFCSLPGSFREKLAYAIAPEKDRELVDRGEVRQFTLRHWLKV

5-HT2B receptor = 5-HT2B receptor (Homo sapiens, UniProt P41595); test: Intracellular Ca2+ mobilization in HEK 297 cells expressing 5-HT2B; assay type: cell-based
5-HT2B receptor, sequence (P41595 whole entry): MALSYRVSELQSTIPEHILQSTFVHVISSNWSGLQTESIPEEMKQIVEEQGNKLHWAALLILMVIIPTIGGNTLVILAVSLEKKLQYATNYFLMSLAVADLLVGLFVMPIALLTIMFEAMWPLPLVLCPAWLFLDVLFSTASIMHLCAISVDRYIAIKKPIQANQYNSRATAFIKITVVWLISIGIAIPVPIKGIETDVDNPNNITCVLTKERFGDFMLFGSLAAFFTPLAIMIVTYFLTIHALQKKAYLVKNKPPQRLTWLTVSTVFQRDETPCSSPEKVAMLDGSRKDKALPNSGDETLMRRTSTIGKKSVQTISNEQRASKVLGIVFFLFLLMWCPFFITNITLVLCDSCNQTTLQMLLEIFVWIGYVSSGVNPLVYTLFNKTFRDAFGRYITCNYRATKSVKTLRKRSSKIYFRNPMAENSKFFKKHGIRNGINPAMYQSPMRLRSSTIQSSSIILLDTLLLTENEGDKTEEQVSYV

CYP1A2 = CYP1A2 (Homo sapiens, UniProt P05177); test: Metabolism by recombinant CYP1A2; assay type: in vitro ADME
CYP1A2, sequence (P05177 whole entry): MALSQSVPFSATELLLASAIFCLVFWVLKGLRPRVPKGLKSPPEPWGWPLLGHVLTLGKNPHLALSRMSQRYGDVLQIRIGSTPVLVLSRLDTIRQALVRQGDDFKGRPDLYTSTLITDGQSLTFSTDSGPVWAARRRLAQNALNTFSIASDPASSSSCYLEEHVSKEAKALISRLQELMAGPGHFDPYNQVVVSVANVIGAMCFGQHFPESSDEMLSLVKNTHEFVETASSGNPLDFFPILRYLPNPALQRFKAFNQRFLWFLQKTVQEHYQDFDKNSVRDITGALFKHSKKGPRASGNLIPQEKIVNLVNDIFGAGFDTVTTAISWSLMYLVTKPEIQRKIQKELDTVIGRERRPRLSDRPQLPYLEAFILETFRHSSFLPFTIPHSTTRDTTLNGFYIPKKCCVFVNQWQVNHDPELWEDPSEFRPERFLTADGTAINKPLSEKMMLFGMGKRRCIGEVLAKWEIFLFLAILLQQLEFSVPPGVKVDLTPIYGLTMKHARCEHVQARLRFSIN

CYP2C8 = CYP2C8 (Homo sapiens, UniProt P10632); test: Metabolism by recombinant CYP2C8; assay type: in vitro ADME
CYP2C8, sequence (P10632 whole entry): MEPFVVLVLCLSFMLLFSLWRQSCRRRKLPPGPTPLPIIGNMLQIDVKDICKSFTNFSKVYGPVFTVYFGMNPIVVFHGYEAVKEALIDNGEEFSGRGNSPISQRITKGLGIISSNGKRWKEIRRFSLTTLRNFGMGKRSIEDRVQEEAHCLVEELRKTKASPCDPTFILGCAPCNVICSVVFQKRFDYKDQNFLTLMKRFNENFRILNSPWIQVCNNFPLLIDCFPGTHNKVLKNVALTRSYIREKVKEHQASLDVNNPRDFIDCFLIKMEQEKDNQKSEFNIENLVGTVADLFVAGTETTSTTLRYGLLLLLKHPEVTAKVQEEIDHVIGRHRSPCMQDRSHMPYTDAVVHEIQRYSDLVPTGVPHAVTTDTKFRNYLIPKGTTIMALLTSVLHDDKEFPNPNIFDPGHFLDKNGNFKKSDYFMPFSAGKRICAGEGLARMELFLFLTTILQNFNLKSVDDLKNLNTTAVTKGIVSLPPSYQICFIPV

CYP2C19 = CYP2C19 (Homo sapiens, UniProt P33261); test: Metabolism by recombinant CYP2C19; assay type: in vitro ADME
CYP2C19, sequence (P33261 whole entry): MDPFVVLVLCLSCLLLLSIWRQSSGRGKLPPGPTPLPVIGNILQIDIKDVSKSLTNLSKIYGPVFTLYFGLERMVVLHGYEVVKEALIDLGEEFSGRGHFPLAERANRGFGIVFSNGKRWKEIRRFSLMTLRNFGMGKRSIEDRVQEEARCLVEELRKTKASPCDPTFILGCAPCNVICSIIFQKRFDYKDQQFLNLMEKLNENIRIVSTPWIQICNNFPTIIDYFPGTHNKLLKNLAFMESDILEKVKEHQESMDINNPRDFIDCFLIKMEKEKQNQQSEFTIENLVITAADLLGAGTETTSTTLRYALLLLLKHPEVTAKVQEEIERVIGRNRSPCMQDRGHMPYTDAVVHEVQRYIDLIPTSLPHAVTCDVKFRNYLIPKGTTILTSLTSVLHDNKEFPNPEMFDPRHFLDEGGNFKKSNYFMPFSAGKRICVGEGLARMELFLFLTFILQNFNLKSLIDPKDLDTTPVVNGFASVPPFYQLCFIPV

[1] = Metabolism in rat liver S9 fraction; assay type: in vitro ADME; conditions: for half-life at 1 µM / half-life at 2 µM: rat, liver S9 fraction
[2] = Pharmacokinetics in mice, IP; assay type: in vivo; conditions: mouse, blood
[3] = Pharmacokinetics in Wistar rats, IV/IP/PO; assay type: in vivo; conditions: for Fabs: based on AUC0 ⟶240; for Cmax / Tmax / half-life / k el / AUC: Wistar, rat, plasma, 5 mg/kg
male BALB/c mice [4] = test: Elevated Plus-Maze; assay type: in vivo; conditions: IP; Buspirone 5 mg/kg; M2 0.05, 0.5, 1.0, 5.0 mg/kg
Method in brief: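 Elevated plus-maze in mice. Read-outs were open/closed arm time ratio, open/closed visit ratio, defecations and total visits. Each treated group was compared with the placebo group by Student t-test.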

BALB/c mice [5] = test: Open Field test; assay type: in vivo; conditions: IP; Lorazepam 0.05 mg/kg, AVN-101 0.2 mg/kg
Method in brief: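 Male BALB/c mice received lorazepam 30 min or test compound 5 min before testing; controls received saline, with at least 8 per group. Time in the central zone was recorded during a 10-min exploration. Comparison with the control group used ANOVA with Fisher LSD.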

BALB/c mice [6] = test: Porsolt forced swim test; assay type: in vivo; conditions: AVN-101 0.05 mg/kg IP once daily for 4 days
male BALB/c mice [7] = test: Passive avoidance, scopolamine-induced amnesia, mice; assay type: in vivo
Sprague Dawley rats = test: Passive avoidance, scopolamine-induced amnesia, rats; assay type: in vivo; conditions: 0.05 mg/kg IP
BALB/c mice [8] = test: Passive avoidance, MK-801-induced amnesia, mice; assay type: in vivo
male BALB/c mice [9] = test: Novel object recognition, MK-801-induced; assay type: in vivo; conditions: 0.2 mg/kg MK-801; memantine 10 mg/kg; SB-742457 0.2 or 1.0 mg/kg
Method in brief: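 All drugs were dissolved in saline and given IP; control animals received saline vehicle. Each group had at least 8 male BALB/c mice. Read-out was novel object recognition index, reported as mean ± SE.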

[10] = Maximum tolerated dose, 5-day oral; assay type: in vivo, mice; conditions: male, CD1, mouse, in vivo, po
Method in brief: (§1)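 Male CD1 mice received test compound in sterile water orally at 10, 30 or 60 mg/kg once daily for 5 days (n = 8 per group). Body weight and deaths were recorded daily, followed by a 2-week observation phase. MTD was taken as the highest dose causing neither mortality nor body-weight loss.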

male CD1 mice = test: Maximum tolerated dose, 5-day oral; assay type: in vivo
Method in brief: as §1

laboratory rabbits = test: 30 days toxicity, rabbits; assay type: in vivo; conditions: 4 mg/kg PO daily
[11] = system: rhesus macaques (Macaca Mulatta); test: 30 days toxicity, monkeys; assay type: in vivo; conditions: 5 mg/kg PO daily

Adrenergic α2A, sequence (P08913 whole entry): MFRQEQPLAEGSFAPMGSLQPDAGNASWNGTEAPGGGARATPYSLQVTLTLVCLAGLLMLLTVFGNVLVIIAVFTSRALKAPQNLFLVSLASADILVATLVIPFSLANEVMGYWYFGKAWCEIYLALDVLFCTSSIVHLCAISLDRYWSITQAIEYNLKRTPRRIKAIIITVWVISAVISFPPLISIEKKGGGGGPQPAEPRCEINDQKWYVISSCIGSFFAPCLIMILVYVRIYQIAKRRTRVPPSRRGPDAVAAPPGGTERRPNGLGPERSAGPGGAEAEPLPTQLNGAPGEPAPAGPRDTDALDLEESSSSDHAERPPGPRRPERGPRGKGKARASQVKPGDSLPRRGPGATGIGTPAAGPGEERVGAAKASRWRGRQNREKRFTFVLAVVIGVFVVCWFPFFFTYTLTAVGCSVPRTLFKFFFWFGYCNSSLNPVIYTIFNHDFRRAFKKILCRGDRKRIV

## Cc1ccc2c(c1)c1c(n2CCc2ccccc2)CCN(C)C1 [AVN-101, 2,8-dimethyl-5-penethyl-2,3,4,5-tetra-hydro-1h-pyrido[[4,3-B]]indole hydrochloride]
5-HT5A receptor
  Ki: 20.8 nM
Adrenergic α2A
  Ki: 0.41 to 3.6 nM
Adrenergic α1B
  Ki: 9.4 nM
Adrenergic α1D
  Ki: 30.2 nM
hERG channel
  binding: does not bind
Dopamine transporter
  binding: does not bind
5-HT2B receptor; AVN-101 alone, 10μM
  agonistic activity (intracellular free Ca2+): lacked intrinsic agonistic activity
5-HT2B receptor; αMet5-HT 5μM, AVN-101 10μM
  blockade of α methyl-serotonin-induced Ca2+ spike: effectively blocking
CYP1A2
  remaining at 0.5 h, 2 µM: 46%
CYP2C8
  remaining at 0.5 h, 2 µM: 118%
CYP2C19
  remaining at 0.5 h, 2 µM: 1%
[1]; phase 2 co-factor UDPGA only
  metabolism with UDPGA only: no metabolism
[1]; T1/2, +NADPH+UDPGA
  half-life at 1 µM: 0.96 min
  half-life at 2 µM: 2.34 min
[1]; T1/2, +NADPH
  half-life at 1 µM: 1.22 min
  half-life at 2 µM: 2.36 min
[2]; 0.05 mg/kg
  Cmax: 1.9 ng/mL
  Tmax: 5 min
  half-life: 10.5 min
[2]; 0.05 mg/kg, AUC0 - >t, IP 0.05 mg/kg
  AUC: 0.487 ng·h/mL
[2]; 0.05 mg/kg, AUC0 - >∞, IP 0.05 mg/kg
  AUC: 0.498 ng·h/mL
[2]; 0.2 mg/kg
  Cmax: 5 ng/mL
  Tmax: 15 min
  half-life: 58 min
[2]; 0.2 mg/kg, AUC0 - >t, IP 0.2 mg/kg
  AUC: 5.65 ng·h/mL
[2]; 0.2 mg/kg, AUC0 - >∞, IP 0.2 mg/kg
  AUC: 6.08 ng·h/mL
[2]; 1 mg/kg
  Cmax: 23 ng/mL
  Tmax: 15 min
  half-life: 81 min
[2]; 1 mg/kg, AUC0 - >t, IP 1.0 mg/kg
  AUC: 25.9 ng·h/mL
[2]; 1 mg/kg, AUC0 - >∞, IP 1.0 mg/kg
  AUC: 32 ng·h/mL
[2]; 2 mg/kg
  half-life: 130 min
[2]; 5 mg/kg
  Cmax: 198 ng/mL
  Tmax: 5 min
  concentration at 5 min: ~650 nM
  half-life: 136 min
[2]; 5 mg/kg, AUC0 - >t, IP 5.0 mg/kg
  AUC: 184 ng·h/mL
[2]; 5 mg/kg, AUC0 - >∞, IP 5.0 mg/kg
  AUC: 274 ng·h/mL
[3]; IP 5 mg/kg
  Fabs: 26.3%
[3]; PO 5 mg/kg
  Fabs: 8.5%
[3]; ip
  Cmax: 278 ng/mL
  Tmax: 5 min
  half-life: 177 min
  k el: 6.5e-05 s⁻¹
[3]; ip, AUC0 ⟶240, IP 5 mg/kg
  AUC: 1900 ng·h/mL
[3]; ip, AUC0 ⟶∞, IP 5 mg/kg
  AUC: 2830 ng·h/mL
[3]; iv
  Cmax: 847 ng/mL
  Tmax: 5 min
  half-life: 57.5 min
  k el: 0.000202 s⁻¹
[3]; iv, AUC0 ⟶240, IV 5 mg/kg
  AUC: 721 ng·h/mL
[3]; iv, AUC0 ⟶∞, IV 5 mg/kg
  AUC: 7530 ng·h/mL
[3]; po
  Cmax: 50 ng/mL
  Tmax: 5 min
  half-life: 117 min
  k el: 9.83e-05 s⁻¹
[3]; po, AUC0 ⟶240, PO 5 mg/kg
  AUC: 614 ng·h/mL
[3]; po, AUC0 ⟶∞, PO 5 mg/kg
  AUC: 810 ng·h/mL
Male BALB/c mice [4]
  anxiolytic effect (open/closed arm time and visits, defecations): clear anxiolytic effects
BALB/c mice [5]
  time spent in the central area: significant anxiolytic effect
BALB/c mice [6]
  decrease in immobility time: comparable to that observed with either Fluoxetine or Desipramine
Male BALB/c mice [7]; AVN-101 5 mg/kg IP
  reversal of scopolamine-induced amnesia vs comparators: equal to or more effective than either memantine or tacrine
Male BALB/c mice [7]; IP, scopolamine 0.3 mg/kg
  lowest dose with preventative effect on scopolamine-induced amnesic parameters: 0.02 mg/kg
Male BALB/c mice [7]; scopolamine model
  anti-amnesic dose: 0.05 mg/kg
Sprague Dawley rats
  reversal of pro-amnesic action of Scopolamine: significantly reverse
BALB/c mice [8]; IP
  effect on MK-801-induced amnesia: dose-dependently prevented
BALB/c mice [8]; MK-801 model
  anti-amnesic dose: 0.5 mg/kg
Male BALB/c mice [9]
  effect on deficit in novel object recognition: partially reverse
[10]
  MTD at 5 days: 10 to 30 mg/kg
Male CD1 mice; 30 mg/kg PO once daily for 5 days
  mortality: 12.5%
Male CD1 mice; 60 mg/kg PO once daily for 5 days
  mortality: 50%
Male CD1 mice; 60 mg/kg, starting from the 4th day
  body weight: statistically significant weight loss
Laboratory rabbits
  body weight, plasma biochemistry markers, macro- and microscopic observations: No changes
  kidney finding, one of 3 males: small infarctions in cortical substance of the kidneys
  ovary finding, one of 3 females: ovary hypo function
[11]
  signs of toxicity: did not show any signs of toxicity
